Active and inactive are the calls of the source.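 Rule for the calls, unless noted: active = a full or partial loss of lipid-probe fluorescence in the fish gall bladder, intestine or both, judged by eye; inactive = no fluorescence loss, or compound toxic to the fish.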
Assays:
[1] = inhibitors of TNFa-induced NFkB p65 translocation, primary screen, imaging, HUVEC, MLSMR starter and 10KST1 sets (AID 438;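 active = inhibition above 20% together with a positive visual image hit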;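 note: compound added about 3h40 before a 20 min TNFalpha stimulation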;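 for inhibition: signal is the nuclear over cytoplasmic p65 intensity ratio per well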); conditions: HUVEC TNFa-induced p65 nuclear translocation; cell count: measured here: nuclei count (cytotoxicity indicator), at 2.08 µM; inhibition: at 2 µM, stronger effect = higher value, 0% TNFa-plus-vehicle, 100% no-TNFa wells
[2] = inhibitors of E-selectin induction by TNFa, primary screen, imaging, HUVEC, immunofluorescence, MLSMR starter and 10KST1 sets (AID 487;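 active = visually confirmed hit in the image check and inhibition above 20%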;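 for inhibition: signal is fraction of cell area covered by stained E-selectin grains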;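 for nuclei count: 100% = median nuclei count of all wells on the same plate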); conditions: HUVEC TNFalpha-induced E-selectin immunofluorescence imaging, at 2 µM; inhibition: stronger effect = higher value; nuclei count: measured here: cell number, toxicity
[3] = DUSP6 inhibitors restoring Erk phosphorylation by chemical complementation, primary imaging in DUSP6-transfected HeLa (AID 609;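 active = compounds giving at least 50% inhibition in the cell-based MKP-3 phosphatase rescue imaging test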;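 for inhibition: phospho-Erk level distribution per well compared with pooled transfected vehicle control wells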); conditions: HeLa MKP-3 transfected, phospho-Erk imaging KS statistic, at 10 µM, cells stimulated with TPA for 15 min
[4] = target: Dual specificity protein phosphatase 6 (Homo sapiens) (UniProt Q16828); assay: as above; conditions: HeLa MKP-3 transfected, phospho-Erk imaging KS statistic; at 10 µM; stronger effect = higher value; cells stimulated with TPA for 15 min
Chain of Dual specificity protein phosphatase 6 (Homo sapiens) (Q16828 whole entry, looked up): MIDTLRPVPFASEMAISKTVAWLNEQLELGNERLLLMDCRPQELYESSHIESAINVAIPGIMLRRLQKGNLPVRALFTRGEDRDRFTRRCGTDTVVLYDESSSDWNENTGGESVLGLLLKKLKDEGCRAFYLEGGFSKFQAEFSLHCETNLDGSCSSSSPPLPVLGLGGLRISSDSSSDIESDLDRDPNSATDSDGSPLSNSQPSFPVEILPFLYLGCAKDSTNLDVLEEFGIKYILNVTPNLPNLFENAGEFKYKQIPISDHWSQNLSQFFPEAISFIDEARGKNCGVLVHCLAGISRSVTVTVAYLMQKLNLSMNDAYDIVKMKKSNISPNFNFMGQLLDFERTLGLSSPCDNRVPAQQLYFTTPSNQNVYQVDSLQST

[5] = target: Voltage-gated potassium channel subunit beta-2 (Rattus norvegicus) (UniProt P62483); assay: KvBeta enzyme negative modulators, primary screen, biochemical, NADPH fluorescence (AID 622;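 active = fluorescence slope higher than the sample average by over 3 SD, cut at about -0.22 in these data, passing the limit was not always enough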;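 note: slope of raw intensity against log time taken from 70 to 1610 s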); conditions: recombinant KvBeta, 4-cyanobenzaldehyde reduction, at 10 µM, stronger effect = higher value
Chain of Voltage-gated potassium channel subunit beta-2 (Rattus norvegicus) (P62483 whole entry, looked up): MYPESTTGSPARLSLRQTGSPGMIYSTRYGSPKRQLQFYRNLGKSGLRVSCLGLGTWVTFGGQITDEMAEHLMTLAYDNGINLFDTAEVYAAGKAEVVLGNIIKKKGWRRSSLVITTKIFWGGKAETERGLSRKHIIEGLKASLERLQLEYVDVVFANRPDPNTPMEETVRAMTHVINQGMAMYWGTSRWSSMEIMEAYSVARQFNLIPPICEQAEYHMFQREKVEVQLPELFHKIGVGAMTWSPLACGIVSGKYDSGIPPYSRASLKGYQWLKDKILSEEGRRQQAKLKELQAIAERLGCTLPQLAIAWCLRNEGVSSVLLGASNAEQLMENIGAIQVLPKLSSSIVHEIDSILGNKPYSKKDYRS

[6] = target: Voltage-gated potassium channel subunit beta-2 (Rattus norvegicus) (UniProt P62483); assay: KvBeta positive modulators, primary screen, biochemical, NADPH fluorescence (AID 623;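 active = NADPH fluorescence slope more negative than the mean of all samples by about 3 SD, 99.7% confidence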;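 note: fluorescence intensity change per second fitted from 20 to 320 s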); conditions: Recombinant KvBeta, NADPH fluorescence decrease slope, 10 min; at 10 µM; stronger effect = lower value
[7] = target: Alpha-2C adrenergic receptor (Homo sapiens) (UniProt P18825); assay: modulators of alpha2C/GIRK thallium flux, primary screen, cell-based, HEK293 alpha2C/GIRK1/2 (AID 624;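 active = fluorescence slope after compound addition differing from the mean of all screened samples at 99.7% confidence, in either direction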;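 note: slope of fluorescence ratio to pre-addition baseline per second over 15 to 24 s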); conditions: thallium flux BTC fluorescence, at 10 µM, actives lie on both sides
Chain of Alpha-2C adrenergic receptor (Homo sapiens) (P18825 whole entry, looked up): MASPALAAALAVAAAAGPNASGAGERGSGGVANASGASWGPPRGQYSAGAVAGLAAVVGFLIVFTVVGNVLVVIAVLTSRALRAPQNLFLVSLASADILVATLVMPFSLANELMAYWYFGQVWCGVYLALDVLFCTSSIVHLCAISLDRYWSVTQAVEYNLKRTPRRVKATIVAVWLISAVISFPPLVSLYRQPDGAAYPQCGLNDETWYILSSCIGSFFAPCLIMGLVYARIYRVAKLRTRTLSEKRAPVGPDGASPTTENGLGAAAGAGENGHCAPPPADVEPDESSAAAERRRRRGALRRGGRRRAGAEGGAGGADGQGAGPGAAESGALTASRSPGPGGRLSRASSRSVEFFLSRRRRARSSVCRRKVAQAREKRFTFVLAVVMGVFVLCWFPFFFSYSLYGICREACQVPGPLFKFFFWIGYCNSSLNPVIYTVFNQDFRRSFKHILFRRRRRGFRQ

[8] = inhibitors of larval lipid processing in zebrafish, primary screen, whole organism, PED6 fluorescence, gall bladder and intestine (AID 686); conditions: Zebrafish larvae PED6 lipid processing, fluorescence scoring; screened at 20 µM (by protocol);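 note: larvae 5 to 7 days old with five fish per well; signal comes from phospholipase A2 cleavage of quenched PED6 carried via bile; overnight exposure to compound and PED6 before scoring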
How it was run: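 Also added: quenched phospholipase substrate PED6, 100 nM final, ingested by larvae; System: zebrafish larvae, 5-7 d; Quantity: 5 larvae per well; Compound: 20 µM single dose; Schedule: overnight compound and PED6 incubation; Read-out: visual per-well fluorescence inhibition score; Measured by: By-eye fluorescence microscopy; Medium: E3.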

[9] = inhibitors of Chlamydomonas gravitaxis, primary screen, whole organism, Chlamydomonas reinhardtii, WT vs cilia-less mutant, absorbance, 96-well (AID 463189;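 active = inhibition at or above 50% relative to wild type and mutant plate controls; inactive = inhibition below 50%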;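 note: 0% = wild type cc124 cells in DMSO and 100% = ciliumless bld1 mutant cells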); conditions: OD600 absorbance, 2 days, at 10 µM, stronger effect = higher value
[10] = measured here: cell density z-score
[11] = measured here: nuclear c-Myc green intensity z-score
[12] = measured here: nuclear pErk red intensity z-score, stronger effect = higher value

Structure (SMILES) | cell count [1] | inhibition [1] | inhibition [2] | nuclei count [2] | z-score [3, 10] | z-score [3, 11] | z-score [3, 12] | inhibition [4] | fluorescence slope [5] | NADPH fluorescence slope [6] | slope [7] | outcome [8] | inhibition [9]
CCOc1ccc(C2=Nn3c(nnc3-c3cccnc3)SC2)cc1 | 732 | 1.2% (inactive) | -49.1% (inactive) | 186% | -0.574 | 2.33 | 0.047 | -9.66% (inactive) | -0.414 (inactive) | -0.000128 (inactive) | 0.00953 (inactive) | inactive | 8.58% (inactive)
COc1cccc(C2/C(=C(/O)c3ccc(C)cc3)C(=O)C(=O)N2Cc2ccco2)c1 (stereo unspecified) | 552 | -6.3% (inactive) | -20% (inactive) | 123% | 0.537 | 0.655 | -1.35 | 4.72% (inactive) | -0.512 (inactive) | -5.6e-05 (inactive) | 0.00539 (inactive) | inactive | 15.2% (inactive)
Cn1c(NCc2ccco2)nc2c1c(=O)n(Cc1ccc(Cl)c(Cl)c1)c(=O)n2C | 615 | -3.6% (inactive) | -47.4% (inactive) | 147% | -0.044 | 0.293 | 1.11 | -1.12% (inactive) | -0.511 (inactive) | -6.1e-05 (inactive) | 0.00544 (inactive) | inactive | 48.3% (inactive)
CN=c1sc2ccccc2n1CC(O)COc1ccccc1 (stereo unspecified) | 462 | -11% (inactive) | -95.8% (inactive) | 204% | -0.699 | 0.37 | 0.00223 | -0.624% (inactive) | -0.362 (inactive) | -2.9e-05 (inactive) | 0.00426 (inactive) | inactive | -3.38% (inactive)
CCOC(=O)CSc1nc2sc3c(c2c(=O)[nH]1)CC(C)(C)OC3 | 583 | -40.2% (inactive) | 18.3% (inactive) | 123% | -1.86 | 1.97 | -0.11 | 7.48% (inactive) | -0.519 (inactive) | -0.000112 (inactive) | 0.0047 (inactive) | inactive | -8.53% (inactive)
Cc1cccc(C)c1OCC(O)CNS(=O)(=O)c1ccccc1C(=O)N1CCCCC1 (stereo unspecified) | 512 | 5.4% (inactive) | -148% (inactive) | 171% | -0.797 | 2.33 | 0.877 | -3.95% (inactive) | -0.36 (inactive) | -7e-05 (inactive) | 0.00455 (inactive) | inactive | -6.87% (inactive)
COC(=O)CSc1nc(N)c2c3c(sc2n1)CCCC3 | 627 | -10.6% (inactive) | -9.7% (inactive) | 172% | -2.1 | 0.19 | 1.1 | 4.37% (inactive) | -0.355 (inactive) | -6.3e-05 (inactive) | 0.00567 (inactive) | inactive | -6.63% (inactive)
Cc1cc(COc2ccccc2OCCN2CCN(C)CC2)no1 | 551 | -2.5% (inactive) | -128% (inactive) | 134% | 0.378 | -1.63 | 0.134 | 5.95% (inactive) | -0.514 (inactive) | -6.1e-05 (inactive) | 0.0049 (inactive) | inactive | 9.35% (inactive)
CCOc1ccc(Br)cc1CC(=O)O | 280 | -20.4% (inactive) | -108% (inactive) | 90.5% | -0.00622 | -0.788 | -0.945 | 14% (inactive) | -0.486 (inactive) | -0.000116 (inactive) | 0.00651 (inactive) | inactive | -8.79% (inactive)
CCOC(=O)c1c(C)n(C)c2ccc(OC)c(NC(=O)c3cccs3)c12 | 361 | -4.3% (inactive) | -0.3% (inactive) | 151% | -1.28 | 0.0285 | 0.397 | -4.59% (inactive) | -0.424 (inactive) | -0.00012 (inactive) | 0.00568 (inactive) | inactive | -6.67% (inactive)
CCC1SC(N)=NC1=O (stereo unspecified) | 522 | -23.4% (inactive) | -58.7% (inactive) | 182% | -1.82 | 1.35 | 1.78 | -15% (inactive) | -0.405 (inactive) | -7.4e-05 (inactive) | 0.00536 (inactive) | inactive | 13.5% (inactive)
COc1cc(C2C(C#N)=C(N)Oc3cc(C)n(Cc4ccccn4)c(=O)c32)cc2c1OCO2 (stereo unspecified) | 433 | 6.2% (inactive) | -56.2% (inactive) | 88.8% | -2.67 | -0.393 | 1.97 | 11.4% (inactive) | -0.442 (inactive) | -1.2e-05 (inactive) | 0.00753 (inactive) | inactive | -11.1% (inactive)
CCOC(=O)c1cc(C)n(-c2ccc(OC)c(OC)c2)c1C | 530 | -8.1% (inactive) | -25.1% (inactive) | 122% | 1.68 | -2.38 | -0.201 | 5.57% (inactive) | -0.516 (inactive) | -0.000114 (inactive) | 0.00418 (inactive) | inactive | -0.885% (inactive)
CCOC(=O)C(C#N)C(Cc1ccccc1)c1ccco1 (stereo unspecified) | 590 | -3% (inactive) | -70.2% (inactive) | 166% | 1.19 | -0.726 | -0.042 | 2.46% (inactive) | -0.488 (inactive) | -0.000162 (inactive) | 0.00534 (inactive) | inactive | 6.44% (inactive)
C=CCc1cccc(/C=N/c2ncn[nH]2)c1O | 470 | -9% (inactive) | -90.5% (inactive) | 148% | -0.648 | 0.659 | -0.784 | 11.9% (inactive) | -0.491 (inactive) | -0.000107 (inactive) | 0.00453 (inactive) | inactive | -13.3% (inactive)
Cc1cc(C)nc(NC2=NCC(=O)N2c2cccc(Cl)c2)n1 | 581 | -4.9% (inactive) | -200% (inactive) | 141% | 1.05 | 1.03 | -2.43 | 15.9% (inactive) | -0.517 (inactive) | -4.2e-05 (inactive) | 0.00561 (inactive) | inactive | -3.6% (inactive)
CC(C)Cc1nc(N2CCOCC2)c(C#N)c2c1CCC2 | 488 | 3.3% (inactive) | -87.5% (inactive) | 114% | -1.23 | 0.0175 | 0.0727 | -5.26% (inactive) | -0.511 (inactive) | -1.9e-05 (inactive) | 0.00512 (inactive) | inactive; toxic | -5.18% (inactive)
COc1ccc(C2C(C#N)=C(N)SC(N)=C2C#N)cc1OC | 280 | -16.8% (inactive) | -21.6% (inactive) | 85.8% | 0.114 | 1.01 | -1.06 | -10.5% (inactive) | -0.401 (inactive) | -5.5e-05 (inactive) | 0.00592 (inactive) | inactive | -3.02% (inactive)
COC(=O)c1ccc(Oc2nc3ccccc3n3c(C)nnc23)cc1 | 328 | -6.8% (inactive) | -57.8% (inactive) | 74% | 0.524 | 1.04 | -0.937 | 24.7% (inactive) | -0.434 (inactive) | -1.9e-05 (inactive) | 0.00622 (inactive) | inactive | 27% (inactive)
CCn1cc(C(=O)NCC2CCCO2)c(=O)c2cc(F)c(N3CCN(C)CC3)cc21 (stereo unspecified) | 570 | -6.7% (inactive) | -14.6% (inactive) | 188% | -0.305 | -1.21 | 2 | 1.75% (inactive) | -0.388 (inactive) | -2.9e-05 (inactive) | 0.00486 (inactive) | inactive | 4.63% (inactive)
Cn1c(=O)n(C)c2cc(C(=O)c3ccccc3)ccc21 | 534 | -14.4% (inactive) | 24.3% (inactive) | 180% | 2.47 | -0.33 | -1.62 | 20.2% (inactive) | -0.53 (inactive) | -6.3e-05 (inactive) | 0.00503 (inactive) | inactive | -6.61% (inactive)
C=CCOC(=O)C1=C(C)OC(N)=C(C#N)C1c1ccoc1 (stereo unspecified) | 564 | 2.9% (inactive) | -24.3% (inactive) | 166% | -0.735 | -0.099 | 0.124 | 2.46% (inactive) | -0.32 (inactive) | 2.2e-05 (inactive) | 0.00536 (inactive) | inactive | 26.4% (inactive)
N#CC1=C(SCC(=O)c2ccccc2)NC2=C(C(=O)CCC2)C1c1ccco1 (stereo unspecified) | 310 | -8% (inactive) | -43.4% (inactive) | 91.7% | -2.24 | 2.65 | -0.86 | 1.42% (inactive) | -0.435 (inactive) | -3.2e-05 (inactive) | 0.00719 (inactive) | inactive | -15.7% (inactive)
CC(C)OC(=O)CC1=NC(=O)CS1 | 693 | -4% (inactive) | -27.6% (inactive) | 175% | -0.0687 | -1.07 | 0.103 | -0.624% (inactive) | -0.423 (inactive) | -4.2e-05 (inactive) | 0.00582 (inactive) | inactive | -2.62% (inactive)
N#CC1=C(SCc2ccccc2)NC2=C(C(=O)CCC2)C1c1ccc2c(c1)OCO2 (stereo unspecified) | 490 | -28.9% (inactive) | -54.8% (inactive) | 138% | 0.352 | -1.14 | -1.35 | -4.27% (inactive) | -0.525 (inactive) | -5.3e-05 (inactive) | 0.0074 (inactive) | inactive | -2.38% (inactive)
CCOC(=O)C(c1ccccc1)N1CCN(c2ccc(OC)cc2)CC1 (stereo unspecified) | 365 | -5.2% (inactive) | -72.8% (inactive) | 146% | -0.336 | -0.989 | -1.39 | 11.4% (inactive) | -0.422 (inactive) | -0.000118 (inactive) | 0.00552 (inactive) | inactive | -10% (inactive)
CC(=O)c1cc(C#N)c(SCC(=O)C(C)(C)C)nc1C | 620 | -22.5% (inactive) | 43.4% (inactive) | 103% | -0.699 | -0.489 | -0.711 | -3.95% (inactive) | -0.462 (inactive) | -1.9e-05 (inactive) | 0.00715 (inactive) | inactive | 42.5% (inactive)
